{
  "source": "paper PMC3251632",
  "about": "(Cancer research, 2011)",
  "key": {"[1]": {"biological_target": "σ-2 receptor (Homo sapiens, UniProt Q5BJF2)", "sequence (Q5BJF2 whole entry)": "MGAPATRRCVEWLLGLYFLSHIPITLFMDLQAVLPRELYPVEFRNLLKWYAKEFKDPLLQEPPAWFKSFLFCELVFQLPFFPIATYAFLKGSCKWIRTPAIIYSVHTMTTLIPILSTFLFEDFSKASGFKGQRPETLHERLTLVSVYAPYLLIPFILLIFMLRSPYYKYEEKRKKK", "assay": "Competitive displacement of fluorescent sigma-2 ligand SW120", "assay_type": "binding, human (CFPAC cells)", "settings": "compared to non-conjugated SV119; CFPAC cells"}, "[2]": {"settings": "ref ([30]–[32]); cited from earlier work"}, "[3]": {"system": "Akt", "assay": "Akt phosphorylation in CFPAC cells", "assay_type": "cell-based, human"}, "[4]": {"system": "CFPAC tumors", "assay": "Xenograft CFPAC tumor growth", "assay_type": "in vivo, human tumor in nude mice", "settings": "daily treatment for one week, CFPAC-bearing nude mice, n = 12 per group", "summary_of_the_method": "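Female nu/nu mice, 8–12 weeks old, carried 2 × 10^6 CFPAC cells in the flank. Treatment began ~2 weeks after implantation (mean diameter ~6–7 mm) and was given daily for one week, n = 12 per group. Tumour growth was measured by caliper as mean diameter. Groups were compared by one-tailed Student's t test.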"}, "[5]": {"settings": "SW43 by itself, vs SV119; ref ([24]); cited from earlier work"}, "[6]": {"system": "Panc02 tumors", "assay": "In vivo apoptosis in Panc02 tumors", "parameters": "species or system mouse (C57BL/6)", "settings": "single i.p. dose (S2-Bim 400 μg), next day, n = 3", "summary_of_the_method": "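Female C57BL/6 mice, 8–12 weeks old, received 1 × 10^6 Panc02 cells subcutaneously in the right flank. At two weeks (mean tumour diameter ~5 mm) they got a single i.p. dose of 400 μg. Tumours were harvested 24 h later. For TUNEL, tumours were stained directly. For caspase-3, tumours were minced to 1 mm and digested 45 min in RPMI with 1 mg/mL collagenase and 0.1 mg/mL DNase, filtered, ACK-lysed, resuspended in PBS pH 7.4, fixed in 1% paraformaldehyde, and read by flow cytometry for activated caspase-3.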"}, "[7]": {"system": "Panc02 tumors", "assay": "Syngeneic Panc02 tumor growth and survival", "assay_type": "in vivo, mouse (C57BL/6)", "settings": "C57BL/6 mice with Panc02 tumors; supplementary Fig. 4", "summary_of_the_method": "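Female C57BL/6 mice, 8–12 weeks old, carried 1 × 10^6 Panc02 cells in the flank. Dosing began ~2 weeks after implantation (mean diameter ~6–7 mm): i.p. every other day for two weeks, n = 12 per group. Mice were euthanised at tumour ulceration or a mean diameter of 15 mm. Survival was plotted as Kaplan-Meier curves and compared by log-rank test.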"}, "[8]": {"system": "pancreatic cancer cell lines", "assay": "Killing capacity in additional pancreatic cancer cell lines in vitro", "assay_type": "cell-based", "settings": "all cell lines under investigation; supplementary Fig. 3"}, "[9]": {"system": "Panc02 cells", "assay": "Caspase-3 activation", "assay_type": "cell-based, mouse", "settings": "10 μM, 24 h, flow cytometry"}},
  "note": "“Also recorded” adds a separate entry of the source.",
  "data": [
    {"molecule": "CC(C)=CCN1CC[C@]2(C)c3cc(O)ccc3C[C@H]1[C@H]2C", "note": "[(+)-pentazocine, reference compound]", "values": [
      {"measurement": "displacement of SW120 (in words)", "setting": "[1]", "result": "unable to compete off SW120"}
    ]},
    {"molecule": "CC1(C)CCC(c2ccc(Cl)cc2)=C(CN2CCN(c3ccc(C(=O)NS(=O)(=O)c4ccc(N[C@H](CCN5CCOCC5)CSc5ccccc5)c(S(=O)(=O)C(F)(F)F)c4)cc3)CC2)C1", "note": "[ABT-263]", "values": [
      {"measurement": "oral bioavailability (in words)", "setting": "[2]", "result": "orally bioavailable"}
    ]},
    {"molecule": "COc1ccc(C)cc1NC(=O)OC1C[C@H]2CCC[C@@H](C1)N2CCCCCCN", "note": "(stereo partly drawn) [SV119]", "values": [
      {"measurement": "activation status of the two central kinases (Akt and p70 S6 kinase)", "setting": "[3]; SV119 alone, 24 hours, also p70 S6 kinase (data not shown)", "result": "incapable of altering the activation status of these two central kinases"},
      {"measurement": "tumor growth, CFPAC xenograft (in words)", "setting": "[4]", "result": "somewhat reduced tumor growth rate"}
    ]},
    {"molecule": "COc1ccc(C)cc1NC(=O)OC1CC2CCCC(C1)N2CCCCCCCCCCN", "note": "(stereo not drawn) [SW43]", "values": [
      {"measurement": "cytotoxicity relative to SV119", "setting": "[5]", "result": "twice as cytotoxic by itself"}
    ]},
    {"molecule": "EIWIAQEARRIGAEFNAYYAR-OH [S2-BimX]", "values": [
      {"measurement": "displacement of SW120 (in words)", "setting": "[1]", "result": "displaced SW120 in a dose-dependent fashion"},
      {"measurement": "tumor cell apoptosis (activated caspase-3) in words", "setting": "[6]", "result": "only background signals"},
      {"measurement": "time by which all mice had died", "setting": "[7]", "result": "43 days post tumor inoculation"},
      {"measurement": "tumor growth, CFPAC xenograft (in words)", "setting": "[4]", "result": "somewhat reduced tumor growth rate; also recorded: elicited SV119 baseline activity"},
      {"measurement": "potency / response of pancreatic cancer cell lines (in words)", "setting": "[8]", "result": "virtually no activity in all cell lines tested; also recorded: complete loss of killing activity"}
    ]},
    {"molecule": "LDPKLMKEEQMSQAQLFTRSFDDGL-OH [S2-CTMP-4]", "values": [
      {"measurement": "fold increase in apoptosis (caspase-3 induction) vs SV119 alone", "setting": "[9]", "result": 1.3, "unit": "fold"},
      {"measurement": "interference with Akt activation (phosphorylation)", "setting": "[3]; CFPAC cells, 24 hours post-treatment", "result": "capable of interfering with Akt activation"}
    ]}
  ]
}
